Laboratory results from ChEMBL document CHEMBL1150164, “New cytotoxic xenia diterpenoids from the Formosan soft coral Xenia umbellata” (2002).
Values after ≈ are worked out from the molar mass of the structure shown.

Legend:
Type in all cases: functional
Settings in all cases: read-out: ED50 (the source's name)
P388 = experiment: Cytotoxicity against mouse P388 cells
Procedure, shortened: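 Murine P-388 lymphocytic leukaemia cells, supplied by an academic laboratory, were exposed to compounds in culture and cytotoxicity was measured in vitro.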

A549 = experiment: Cytotoxicity against human A549 cells
Procedure, shortened: (§1)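 In vitro cytotoxicity against cultured human tumour cell lines: A549 (lung adenocarcinoma) and HT-29 (colon adenocarcinoma), both obtained from a cell-line collection.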

HT-29 = experiment: Cytotoxicity against human HT-29 cells; procedure, shortened: as §1

Row | Structure (SMILES) | EC50 (P388) [µg/mL] | EC50 (A549) [µg/mL] | EC50 (HT-29) [µg/mL]
1 | C=C1CC[C@@H]2O[C@@]2(C)CC[C@H]2[C@H]1C(=O)O[C@@]2(/C=C/C=C(C)C)CO | 3.66 (≈ 11 µM) | 18.8 (≈ 56.6 µM) | 5.33 (≈ 16 µM)
2 | C=C1CC/C=C(\C)CC[C@@H]2/C(=C\CC3OC3(C)C)COC(=O)[C@@H]12 (stereo partly specified) | 2.87 (≈ 9.07 µM) | 11.2 (≈ 35.4 µM) | 21.1 (≈ 66.7 µM)
3 | C=C1CC[C@@H]2/C(=C\C=C\C(C)(C)O)COC(=O)[C@H]2C(=C)CCC1OO (stereo partly specified) | 0.04 (≈ 0.115 µM) | 4.77 (≈ 13.7 µM) | 8.31 (≈ 23.8 µM)
4 | C=C1CC/C=C(\C)CC[C@@H]2/C(=C\C=C\C(C)(C)O)CO[C@H](O)[C@@H]12 | 3.45 (≈ 10.8 µM) | 4.85 (≈ 15.2 µM) | 12.9 (≈ 40.5 µM)
5 | C=C1CC[C@@H]2O[C@@]2(C)CC[C@@H]2/C(=C\CC3OC3(C)C)COC(=O)[C@@H]12 (stereo partly specified) | 3.35 (≈ 10.1 µM) | 11.6 (≈ 34.9 µM) | 7.77 (≈ 23.4 µM)
6 | C=C1CC/C=C(\C)CC[C@@H]2/C(=C\C=C\C(C)(C)O)[C@@H](OC)O[C@H](OC)[C@@H]12 [XENIBECIN] | 3.96 (≈ 10.9 µM) | 13.4 (≈ 37 µM) | 12.5 (≈ 34.5 µM)
7 | C=C1CC[C@@H]2O[C@@]2(C)CC[C@H](/C(=C\CC2OC2(C)C)COC(C)=O)[C@H]1C(=O)OC (stereo partly specified) [XENITACIN] | 1.09 (≈ 2.68 µM) | 3.26 (≈ 8.02 µM) | 1.12 (≈ 2.76 µM)
